Converted amounts (≈) assume the structure as drawn. The source made the active and inactive calls. The calls are words filed in the database; no cut-off is given here.

The values that follow come from ChEMBL document CHEMBL4364238, “Discovery of BNC375, a Potent, Selective, and Orally Available Type I Positive Allosteric Modulator of α7 nAChRs” (ACS Med Chem Lett, 2019).

A short description of data set [1]: Stability in mouse liver microsomes assessed as hepatic extraction ratio at 1 uM measured for 45 mins by LC-MS/MS analysis. Format: ADME, Microsome. To be noted: read-out: ERH.
Data set [2] has as its system Mus musculus. The data set is described as follows: Reversal of scopolamine-induced memory impairment in mouse assessed as increase in spontaneous alteration at 0.3 mg/kg, po administered with compond and scopolamine at 60 mins and 30 mins respectively prior to test by T-maze test. In kind it is functional. A digest of the protocol:
(§1)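 Mouse T-maze continuous alternation task with scopolamine-induced impairment of spontaneous alternation; compound given orally in saline-based vehicle with 25% Cremophor ELP over 0.003–10.0 mg/kg; group means compared by one-way ANOVA then Fisher's PLSD, p < 0.05 significant.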

Data set [3] is described as follows: Plasma clearance in Sprague-Dawley rat at 4 mg/kg administered as single IV bolus dose. In kind it is ADME, organism-based. A digest of the protocol: (§2)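 Single IV bolus of 4.0 mg/kg in male Sprague–Dawley rats; dosing solution 1.1 mg/mL in saline-based vehicle with 0.1 M hydroxypropyl-β-cyclodextrin and 10% (v/v) DMSO; plasma pharmacokinetic parameters derived.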

A short description of data set [4]: Volume of distribution at steady state in Sprague-Dawley rat at 4 mg/kg administered as single IV bolus dose. Format: ADME, organism-based. The note with it: in vivo, read-out: Vdss. The procedure, abridged:
as §2

Data set [5] concerns the target Neuronal acetylcholine receptor subunit alpha-7 (Rattus norvegicus) (UniProt Q05941). The data set is described as follows: Positive allosteric modulator activity at rat alpha7 nAChR expressed in GH4C1 cells assessed as potentiation of acetylcholine response at 3 uM at -70 mV holding potential preincubated for 30 secs followed by co-application with acetylcholine by automated patch clamp assay. In kind it is cell-based. The procedure, abridged:
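Automated planar patch clamp on stable GH4C1 (rat) cell lines expressing rat α7 nAChR; test compound at 3 μM with an EC₂₀ acetylcholine challenge; percent change in peak current versus acetylcholine alone taken as P₃.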

Data set [6] can be described thus: Dose normalized AUC (0 to infinity) in Sprague-Dawley rat at 4 mg/kg administered as single IV bolus dose. In kind it is ADME, organism-based. The note with it: in vivo. A digest of the protocol:
as §2

A short description of data set [7]: Half life in Sprague-Dawley rat plasma at 4 mg/kg administered as single IV bolus dose. In kind it is ADME, organism-based. The procedure, abridged: as §2
In data set [8] the target is Neuronal acetylcholine receptor subunit alpha-7 (Rattus norvegicus) (UniProt Q05941). The data set is described as follows: Positive allosteric modulatory activity at rat alpha7 nAChR expressed in GH4C1 cells assessed as AUC of potentiation of acetylcholine response at 3 uM at -70 mV holding potential preincubated for 30 secs followed by co-application with acetylcholine by automated patch clamp assay relative to potentiation of current response. Format: cell-based.
Neuronal acetylcholine receptor subunit alpha-7 (Rattus norvegicus), sequence (Q05941 whole entry): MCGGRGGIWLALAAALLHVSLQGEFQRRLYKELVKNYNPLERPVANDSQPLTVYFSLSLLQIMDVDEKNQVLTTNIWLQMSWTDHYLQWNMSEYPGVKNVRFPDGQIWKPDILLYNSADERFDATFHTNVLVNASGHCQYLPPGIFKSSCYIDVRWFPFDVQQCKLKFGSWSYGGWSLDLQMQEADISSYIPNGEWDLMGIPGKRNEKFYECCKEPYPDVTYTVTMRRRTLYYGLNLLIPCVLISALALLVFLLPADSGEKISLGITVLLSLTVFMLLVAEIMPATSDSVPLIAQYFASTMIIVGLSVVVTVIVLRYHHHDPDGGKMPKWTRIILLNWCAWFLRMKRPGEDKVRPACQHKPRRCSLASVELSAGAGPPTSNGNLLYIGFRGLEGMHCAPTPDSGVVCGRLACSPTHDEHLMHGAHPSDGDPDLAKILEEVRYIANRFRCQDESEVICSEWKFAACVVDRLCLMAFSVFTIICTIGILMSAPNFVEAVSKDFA

Data set [9] is described as follows: Oral bioavailability in Sprague-Dawley rat. In kind it is ADME, organism-based. To be noted: in vivo.
The nature of data set [10]: Apparent permeability in human Caco2 cells. Format: ADME, cell-based. To be noted: Caco-2.
Data set [11] addresses Neuronal acetylcholine receptor subunit alpha-7 (Rattus norvegicus, UniProt Q05941). The data set is described as follows: (§3) Positive allosteric modulatory activity at rat alpha7 nAChR expressed in GH4C1 cells assessed as potentiation of acetylcholine response at -70 mV holding potential preincubated for 30 secs followed by co-application with acetylcholine by manual patch clamp assay. In kind it is cell-based. The procedure, abridged: (§4)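 Conventional manual patch-clamp with a fast-application system on stable GH4C1 cells expressing rat α7 nAChR; currents evoked by acetylcholine with and without test compound; peak-current change relative to acetylcholine alone gives potentiation (P₃ at 3 μM; concentration–response for EC₅₀ and Pmax).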

Data set [12] is described as follows: Stability in human liver microsomes assessed as hepatic extraction ratio at 1 uM measured for 45 mins by LC-MS/MS analysis. In kind it is ADME, Microsome. The note with it: read-out: ERH.
In data set [13] the test system is Mus musculus. The data set is described as follows: Reversal of scopolamine-induced memory impairment in mouse assessed as increase in spontaneous alteration at 0.03 mg/kg, po administered with compond and scopolamine at 60 mins and 30 mins respectively prior to test by T-maze test. Format: functional. The procedure, abridged: as §1
In data set [14] the target is Neuronal acetylcholine receptor subunit alpha-7 (Rattus norvegicus) (UniProt Q05941). The data set is described as follows: Positive allosteric modulatory activity at rat alpha7 nAChR expressed in GH4C1 cells assessed as AUC of potentiation of peak current at -70 mV holding potential preincubated for 30 secs followed by co-application with acetylcholine by manual patch clamp assay relative to peak current potentiation. In kind it is cell-based. A digest of the protocol:
as §4

For data set [15], the system named is Mus musculus. Description: Reversal of scopolamine-induced memory impairment in mouse assessed as increase in spontaneous alteration at 0.003 mg/kg, po administered with compond and scopolamine at 60 mins and 30 mins respectively prior to test by T-maze test. Format: functional. The procedure, abridged:
as §1

The test system of data set [16] is Mus musculus. Description: Reversal of scopolamine-induced memory impairment in mouse assessed as increase in spontaneous alteration at 3 mg/kg, po administered with compond and scopolamine at 60 mins and 30 mins respectively prior to test by T-maze test. In kind it is functional. The note with it: read-out: INH. The procedure, abridged:
as §1

In data set [17] the target is Neuronal acetylcholine receptor subunit alpha-7 (Rattus norvegicus) (UniProt Q05941). The data set is described as follows: Positive allosteric modulatory activity at rat alpha7 nAChR expressed in GH4C1 cells assessed as potentiation of peak current at -70 mV holding potential preincubated for 30 secs followed by co-application with acetylcholine by manual patch clamp assay relative to acetylcholine-induced peak current. Format: cell-based. A digest of the protocol: as §4

A short description of data set [18]: Solubility of the compound at pH 6.5. The note with it: buffer. Format: physicochemical.
Data set [19] in a line: Lipophilicity, log D of the compound at pH 7.4. In kind it is physicochemical. The note with it: buffer.
The nature of data set [20]: Solubility of the compound at pH 2. Format: physicochemical. The note with it: buffer.
Data set [21] has as its system Mus musculus. The data set is described as follows: Reversal of scopolamine-induced memory impairment in mouse assessed as increase in spontaneous alteration at 1 mg/kg, po administered with compond and scopolamine at 60 mins and 30 mins respectively prior to test by T-maze test. Format: functional. To be noted: read-out: INH. The procedure, abridged: as §1
Data set [22] has as its system Mus musculus. The data set is described as follows: Reversal of scopolamine-induced memory impairment in mouse assessed as spontaneous alteration at 3 to 30 mg/kg, po administered with compond and scopolamine at 60 mins and 30 mins respectively prior to test by T-maze test. In kind it is functional, organism-based. A digest of the protocol:
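Mouse T-maze continuous alternation task; reversal of scopolamine-induced loss of spontaneous alternation after ip or oral doses of 3 and 30 mg/kg; significant doses reported.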

In data set [23] the target is Neuronal acetylcholine receptor subunit alpha-7 (Rattus norvegicus) (UniProt Q05941). The data set is described as §3. Format: cell-based. The procedure, abridged:
as §4

A further data set has as its target Cytochrome P450 2C9 (Homo sapiens, UniProt P11712). The data set is described as follows: Inhibition of CYP2C9 (unknown origin). Format: ADME.
For the next data set, the target named is Cytochrome P450 2C19 (Homo sapiens, UniProt P33261). Description: Inhibition of CYP2C19 (unknown origin). Format: ADME.
Cytochrome P450 2C19, sequence (P33261 whole entry): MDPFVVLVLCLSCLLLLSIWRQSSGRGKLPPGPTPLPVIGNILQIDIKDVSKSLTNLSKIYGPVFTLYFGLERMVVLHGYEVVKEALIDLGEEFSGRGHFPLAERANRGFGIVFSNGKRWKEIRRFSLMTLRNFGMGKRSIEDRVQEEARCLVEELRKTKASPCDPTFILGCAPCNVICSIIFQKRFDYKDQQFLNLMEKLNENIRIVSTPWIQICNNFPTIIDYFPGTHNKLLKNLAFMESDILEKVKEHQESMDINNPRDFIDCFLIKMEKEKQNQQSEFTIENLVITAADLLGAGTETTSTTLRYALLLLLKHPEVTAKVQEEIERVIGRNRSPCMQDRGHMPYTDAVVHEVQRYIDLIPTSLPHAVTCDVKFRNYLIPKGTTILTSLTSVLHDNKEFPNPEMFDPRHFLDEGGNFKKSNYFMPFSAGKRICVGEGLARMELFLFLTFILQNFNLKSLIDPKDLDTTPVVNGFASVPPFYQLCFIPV
Data set [24] concerns the target Neuronal acetylcholine receptor subunit alpha-7 (Rattus norvegicus) (UniProt Q05941). Description: Agonist activity at rat alpha7 nAChR expressed in GH4C1 cells assessed as current response at 3 uM at -70 mV holding potential by manual patch clamp assay. In kind it is cell-based. The procedure, abridged: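 Manual patch clamp with fast application on stable GH4C1 cells expressing α7 nAChR; test compound applied without acetylcholine to look for evoked currents.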

Neuronal acetylcholine receptor subunit alpha-7, sequence (Q05941 whole entry): as the sequence (Q05941 whole entry) above
Cytochrome P450 2C9, sequence (P11712 whole entry): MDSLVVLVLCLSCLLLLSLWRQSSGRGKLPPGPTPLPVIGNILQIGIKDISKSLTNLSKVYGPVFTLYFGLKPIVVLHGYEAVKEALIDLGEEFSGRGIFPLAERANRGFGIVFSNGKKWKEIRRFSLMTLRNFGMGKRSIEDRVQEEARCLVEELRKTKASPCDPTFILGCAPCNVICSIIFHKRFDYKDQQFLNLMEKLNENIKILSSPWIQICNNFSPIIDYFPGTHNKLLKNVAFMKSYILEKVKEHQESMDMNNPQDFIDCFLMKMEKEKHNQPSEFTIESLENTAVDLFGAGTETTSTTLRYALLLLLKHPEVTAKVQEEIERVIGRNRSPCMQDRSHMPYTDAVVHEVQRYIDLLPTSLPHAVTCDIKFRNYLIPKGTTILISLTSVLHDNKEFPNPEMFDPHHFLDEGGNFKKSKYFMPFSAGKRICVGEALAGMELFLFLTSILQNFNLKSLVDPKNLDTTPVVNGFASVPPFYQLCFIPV

As for `COc1ccc(Cl)cc1NC[C@H]1[C@H](c2ccc(S(N)(=O)=O)cc2)C1(C)C`, the hepatic extraction ratio at 0.75 h, 1 µM in data set [1] stood at 0.71; in data set [12], 0.59. Further, the inhibition in vivo at 0.3 mg/kg in the data set on Mus musculus [2] was 65%. In addition, the clearance in data set [3] was found to be 43 mL/min/kg. Moreover, in [4], the Vd amounted to 5.1 L/kg. Moreover, the Activity in data set [5] is 11800%. This molecule showed an AUC/dose in data set [6] of 1 µM·h/mg. The molecule further showed a half-life in [7] of 3.9 h. The figures for the Ratio in data set [8] and in data set [14] were 57 and 25, respectively. In data set [9], this molecule registered a bioavailability of 77%. The Papp in data set [10] was determined as 14 ×10⁻⁶ cm/s. Also, in [11], the EC50 turned out to be 63 nM. The inhibition in vivo at 0.03 mg/kg with Mus musculus [13] amounted to 11%. Besides, in the data set with Mus musculus [15], the inhibition in vivo at 0.003 mg/kg was -3%. Further, the percent reversal of scopolamine-induced memory impairment at 3 mg/kg with Mus musculus [16] was 90%. The Emax in data set [17] came out at 1630%.

Turning to `COc1ccc(Cl)cc1NC[C@@H]1[C@@H](c2ccc(S(N)(=O)=O)cc2)C1(C)C`, the values for the hepatic extraction ratio at 0.75 h, 1 µM in [1] and in [12] were 0.79 and 0.84, respectively. Further, in the data set on Mus musculus [2], the inhibition in vivo at 0.3 mg/kg was 62%. In data set [3], this molecule registered a clearance of 35 mL/min/kg. Besides, the Vd in data set [4] is 1.8 L/kg. The solubility in data set [18] was 1.6 to 3.1 µg/mL (≈ 4.05 to 7.85 µM); in [20] it was over 100 µg/mL. For the same molecule, the Activity in data set [5] came out at 1160%. This molecule yielded an AUC/dose in [6] of 1.2 µM·h/mg. This molecule also had a half-life in data set [7] of 1.2 h. In data set [19], this molecule registered a logD of 4.2. For the same molecule, the Ratio in data set [8] stood at 3.1; in data set [14], 1.7. The same molecule displayed a bioavailability in [9] of 62%. Moreover, the Papp in data set [10] was determined as 11 ×10⁻⁶ cm/s. The EC50 in data set [11] turned out to be 1900 nM. Besides, the inhibition in vivo at 0.03 mg/kg in the data set with Mus musculus [13] worked out at 51%. In the data set with Mus musculus [15], the inhibition in vivo at 0.003 mg/kg is -9%. Also, the percent reversal of scopolamine-induced memory impairment at 3 mg/kg in the data set on Mus musculus [16] stood at 78%. The Emax in data set [17] amounted to 1570%. In addition, the percent reversal of scopolamine-induced memory impairment (increase in spontaneous alternation) at 1 mg/kg in the data set with Mus musculus [21] is 78%.

Take `COc1ccc(Cl)cc1NCC1C(c2ccc(S(N)(=O)=O)cc2)C1(C)C` (racemic): the hepatic extraction ratio at 0.75 h, 1 µM in data set [1] worked out at 0.82; in [12], 0.64. The inhibition result in the data set with Mus musculus [22] was “Active”. Moreover, the solubility was over 100 µg/mL in data set [18] and 1.6 to 3.1 µg/mL (≈ 4.05 to 7.85 µM) in data set [20]. Also, the Activity in data set [5] is 7900%; in data set [23], “Dose-dependent effect”. Moreover, the EC50 in data set [11] was found to be 25 nM. Besides, the IC50 on Cytochrome P450 2C9 and against Cytochrome P450 2C19 was over 10000 nM throughout. The inhibition result in data set [24] was “inactive”. Further, in [17], the Emax was found to be 650%.
